# Measured values from different studies.
# Cell line: U-251
# Effect on: cell growth or viability
SMILES,method,tested at,time,measurement,result
COc1ccc(C(=O)/C=C/c2cccnc2)cc1S(N)(=O)=O,SRB,10 µM,,inhibition,89%
COc1cc(-c2ccc(-c3ccc(C(=N)N)nc3)s2)cc(OC)c1OC,SRB,,,GI50,1740 nM
COc1nc(OCc2cccc(-c3ccccc3)c2C)ccc1CNCCNC(C)=O,MTT,,,IC50,4300 nM
COc1cccc(Oc2ccccc2NC(=O)CNC(=O)c2cccc3ccccc23)c1,SRB,,48 h,GI50,240 nM
O=C1Nc2ccccc2C1=NNc1nnc2n1N=C(c1ccccc1)CS2,SRB,10 µM,,inhibition,50%
CC(=O)O[C@H]1C(=O)[C@@]2(C)[C@H]([C@H](OC(=O)c3ccccc3)[C@]3(O)C[C@H](OC(=O)[C@H](O)[C@@H](NC(=O)c4ccccc4)c4ccccc4)C(C)=C1C3(C)C)[C@]1(OC(C)=O)CO[C@@H]1C[C@@H]2O,,,,IC50,0.5 µg/mL
Cc1cc(NC(=O)c2cccc3cc(-c4cccc5[nH]nc(N)c45)ccc23)ccc1F,CCK-8,,72 h,IC50,> 20000 nM
COc1ccc(C(=O)/C=C/c2cccc(Br)c2)cc1S(N)(=O)=O,SRB,10 µM,,inhibition,198%
COc1ccc(-c2ccc(-c3ccc(C(=N)N)nc3)s2)cc1,SRB,,,GI50,1810 nM
